# Assay results reported in ChEMBL document CHEMBL3351368, “Biphenyl-4-carboxylic acid [2-(1H-indol-3-yl)-ethyl]-methylamide (CA224), a nonplanar analogue of fascaplysin, inhibits Cdk4 and tubulin polymerization: evaluation of in vitro and in vivo anticancer activity” (J Med Chem, 2014).
# Calls of active or inactive are those of the source.
# Assays:
# CDK9/cyclin T1 = CDK9/cyclin T1 (Homo sapiens, UniProt P50750); test: Binding affinity to human CDK9/cyclinT1; type: protein-complex assay
# [1] = molecular target: Cyclin-dependent kinase 5/CDK5 activator 1 (Homo sapiens) (UniProt Q00535+Q15078); test: Inhibition of human CDK5/p35 assessed as enzyme activity at 10 uM; type: protein-complex assay
# [2] = molecular target: CDK6/cyclin D1 (Homo sapiens) (UniProt P24385+Q00534); test: Inhibition of human CDK6/cyclinD1 assessed as enzyme activity at 10 uM; type: protein-complex assay
# [3] = Growth inhibition of p53His273 mut, pRb+ human MiaPaCa cells after 48 hrs by MTT assay; type: functional; conditions: MIA PaCa-2, 48 h
# How it was run: (§1)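 MTT cell proliferation assay. IC50 (µM) was defined as the concentration giving 50% inhibition of cell growth.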
# NCI-H358 [4] = test: Growth inhibition of p53 null, pRb null human NCI-H358 cells after 48 hrs by MTT assay; type: functional, cell-based; conditions: NCI-H358, 48 h; how it was run: as §1
# NCI-H358 [5] = test: Cell cycle arrest in human NCI-H358 cells assessed as accumulation of cells at G0/G1 phase at IC50 concentration after 12 hrs by flow cytometry in presence of nocodazole for 18 hrs (reference value: 40%); type: functional
# NCI-H358 [6] = test: Cell cycle arrest in human NCI-H358 cells assessed as accumulation of cells at G2/M phase at IC50 concentration after 18 hrs by flow cytometry in presence of […] uM hydroxyurea for 18 hrs (reference value: 33%); type: functional
# [7] = Cell cycle arrest in mouse BNL-CL2 cells assessed as accumulation of cells at subG1 phase at IC50 concentration after 48 hrs by flow cytometry (reference value: 0%); type: functional
# How it was run: (§2)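 Normal (BNL CL2) and SV40 large T-antigen transformed (BNL SV A.8) mouse embryonic hepatic cells were treated at IC50 or IC70 concentration for 48 h. Analysis was by FACS, with apoptosis taken as % cells in the sub-G1 peak. Untreated cells served as control.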
# [8] = Cell cycle arrest in mouse BNL-SVA.8 cells assessed as accumulation of cells at G0/G1 phase at IC50 concentration after 48 hrs by flow cytometry (reference value: 64%); type: functional; how it was run: as §2
# MiaPaCa [9] = test: Effect on p27 level in p53His273 mutant, pRb+ human MiaPaCa cells at IC50 concentration after 48 hrs by Western blot analysis; type: functional
# MiaPaCa [10] = test: Effect on phosphorylation of Cdk1 at Tyr15 in p53His273 mutant, pRb+ human MiaPaCa cells at IC50 concentration after 48 hrs by Western blot analysis; type: functional
# Tubulin (Homo sapiens) [11] = molecular target: T1, Tubulin (Homo sapiens) (UniProt P68371+Q9H4B7+P0DPH7+P68366+Q13509+Q71U36+P04350+Q3ZCM7+P07437+P68363+Q9BQE3+Q6PEY2+Q13885+Q9BVA1+Q9BUF5); test: Inhibition of tubulin (unknown origin) polymerization assessed as decrease in Vmax measured at 5 uM by spectrophotometry; type: protein-complex assay
# How it was run: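 Purified tubulin polymerisation followed as absorbance increase over about 4000 s. Vmax (mOD/min) is taken as the read-out, with final polymer mass also noted. Compound is tested at 2.5, 5, 10 and 25 µM alongside untreated control, paclitaxel 10 µM (enhancer) and nocodazole 10 µM (inhibitor). Curves are the average of three independent experiments.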
# A549 = test: Induction of apoptosis in p53+, pRb+ human A549 cells assessed as fragmented nuclei/distrupted cell membrane after 24 hrs by DAPI staining-based flow cytometry; type: functional
# NCI-H460 = test: Induction of apoptosis in p53+, pRb+ human NCI-H460 cells assessed as fragmented nuclei/distrupted cell membrane at 1 to 10 uM by DAPI staining-based flow cytometry; type: functional; conditions: TDE = time-dependent effect
# [12] = Solubility in simulated gastric fluid; type: ADME
# [13] = AUC (0 to t) in BALB/c mouse at 10 mg/kg, po; type: ADME, organism-based; design: dose 10 mg/kg, route oral; conditions: plasma
# How it was run: (§3)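 BALB/c mice given a single dose of 1.0 mg/kg IV or 10 mg/kg orally; plasma concentration followed over time and pharmacokinetic parameters derived from the time-concentration profile.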
# [14] = Cmax in BALB/c mouse at 1 mg/kg, iv; type: ADME, organism-based; design: dose 1 mg/kg, route intravenous; conditions: in vivo; how it was run: as §3
# [15] = Oral bioavailability in BALB/c mouse at 10 mg/kg; type: ADME, organism-based; conditions: in vivo; how it was run: as §3
# [16] = Terminal half life in BALB/c mouse at 1 mg/kg, iv; type: ADME, organism-based; design: dose 1 mg/kg, route intravenous; conditions: in vivo, read-out: beta t1/2 (converted); how it was run: as §3
# Mus musculus [17] = test: Toxicity in human HCT116 cells xenografted in SCID mouse at 100 mg/kg, ip relative to untreated control; type: organism-based, HCT-116; design: dose 100 mg/kg, route intraperitoneal; conditions: in vivo
# How it was run: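 SCID male mice, 18-25 g, 6-8 weeks old, received 6.6 × 10^6 HCT-116 cells subcutaneously on the dorsal side. Randomized into groups of 7 at 4-6 mm tumors (about 5 days), then dosed intraperitoneally for 9 consecutive days. Tumor size recorded every 2-5 days, weight = L×W²×0.5; %GI = 100 − %T/C. Body weight taken daily relative to start; Student t-test.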
# Mus musculus [18] = test: Toxicity in human NCI-H460 cells xenografted in SCID mouse at 100 mg/kg, ip relative to untreated control; type: organism-based; design: dose 100 mg/kg, route intraperitoneal; conditions: in vivo
# How it was run: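 SCID female mice, 15-24 g, 6-8 weeks old, received 5.3 × 10^6 NCI-H460 cells subcutaneously on the dorsal side. Randomized at 4-6 mm tumors (about 6 days) into groups of 6 or 7, then dosed intraperitoneally for 9 consecutive days. Body weight recorded daily as percent of the start-of-treatment weight; >10% drop counted significant, >20% highly significant.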
# [19] = Cell cycle arrest in SV-40 large T-antigen transformed human WI38 cells assessed as accumulation of cells at subG1 phase by flow cytometry; type: functional, cell-based; conditions: WI-38
# LS174T = test: Increase in p27 level in p53+, pRb+ human LS 174T cells at IC50 concentration after 24 hrs by Western blot analysis
# Tubulin (Homo sapiens) [20] = molecular target: T1, Tubulin (Homo sapiens); test: Inhibition of tubulin (unknown origin) polymerization assessed as decrease in Vmax measured at 25 uM by spectrophotometry
# NCI-H1299 [21] = test: Induction of apoptosis in p53 null, pRb+ human NCI-H1299 cells assessed as fragmented nuclei/distrupted cell membrane after 24 hrs by DAPI staining-based flow cytometry
# NCI-H1299 [22] = test: Induction of apoptosis in p53 null, pRb+ human NCI-H1299 cells assessed as fragmented nuclei/distrupted cell membrane at 1 to 10 uM by DAPI staining-based flow cytometry; conditions: TDE = time-dependent effect
# NCI-H358 [23] = test: Induction of apoptosis in p53 null, […] human NCI-H358 cells assessed as fragmented nuclei/distrupted cell membrane at 1 to 10 uM by DAPI staining-based flow cytometry; conditions: TDE = time-dependent effect
# Chain of Cyclin-dependent kinase 5/CDK5 activator 1 (Homo sapiens) (Q00535 whole entry): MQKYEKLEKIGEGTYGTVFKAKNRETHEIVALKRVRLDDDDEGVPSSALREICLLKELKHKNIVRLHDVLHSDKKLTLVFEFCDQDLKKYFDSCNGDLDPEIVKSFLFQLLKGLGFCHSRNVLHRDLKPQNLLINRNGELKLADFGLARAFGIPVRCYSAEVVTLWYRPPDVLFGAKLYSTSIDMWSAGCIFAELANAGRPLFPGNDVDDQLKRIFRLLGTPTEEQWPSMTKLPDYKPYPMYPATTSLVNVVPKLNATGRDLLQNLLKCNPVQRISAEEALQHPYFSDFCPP
# Chain of Cyclin-dependent kinase 5/CDK5 activator 1 (Homo sapiens) (Q15078 99-307 partner limits assumed): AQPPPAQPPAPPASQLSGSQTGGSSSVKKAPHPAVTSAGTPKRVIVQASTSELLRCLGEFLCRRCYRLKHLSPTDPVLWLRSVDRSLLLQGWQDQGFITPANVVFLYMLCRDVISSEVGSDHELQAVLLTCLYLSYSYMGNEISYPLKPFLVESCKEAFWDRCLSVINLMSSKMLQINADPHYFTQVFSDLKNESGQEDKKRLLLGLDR
# Chain of CDK9/cyclin T1 (O60563 whole entry): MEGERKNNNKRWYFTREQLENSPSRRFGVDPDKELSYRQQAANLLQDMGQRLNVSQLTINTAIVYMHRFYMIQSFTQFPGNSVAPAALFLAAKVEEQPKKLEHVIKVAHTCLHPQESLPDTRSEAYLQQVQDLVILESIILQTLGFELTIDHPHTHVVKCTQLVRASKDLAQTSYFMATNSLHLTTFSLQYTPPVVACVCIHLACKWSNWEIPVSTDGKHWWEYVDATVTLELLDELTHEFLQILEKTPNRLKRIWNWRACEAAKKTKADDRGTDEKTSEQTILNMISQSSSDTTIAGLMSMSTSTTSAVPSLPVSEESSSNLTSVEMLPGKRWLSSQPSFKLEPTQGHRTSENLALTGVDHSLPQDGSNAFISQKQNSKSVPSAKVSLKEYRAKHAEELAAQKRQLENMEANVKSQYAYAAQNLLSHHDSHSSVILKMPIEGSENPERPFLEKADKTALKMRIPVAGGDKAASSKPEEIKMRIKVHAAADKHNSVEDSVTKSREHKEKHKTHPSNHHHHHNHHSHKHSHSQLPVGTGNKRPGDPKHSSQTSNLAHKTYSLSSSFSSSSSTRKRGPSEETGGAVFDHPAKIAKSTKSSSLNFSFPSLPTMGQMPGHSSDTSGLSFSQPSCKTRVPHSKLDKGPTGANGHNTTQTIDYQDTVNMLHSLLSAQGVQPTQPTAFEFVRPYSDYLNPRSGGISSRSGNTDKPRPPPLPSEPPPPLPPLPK
# Chain of CDK9/cyclin T1 (P50750 whole entry): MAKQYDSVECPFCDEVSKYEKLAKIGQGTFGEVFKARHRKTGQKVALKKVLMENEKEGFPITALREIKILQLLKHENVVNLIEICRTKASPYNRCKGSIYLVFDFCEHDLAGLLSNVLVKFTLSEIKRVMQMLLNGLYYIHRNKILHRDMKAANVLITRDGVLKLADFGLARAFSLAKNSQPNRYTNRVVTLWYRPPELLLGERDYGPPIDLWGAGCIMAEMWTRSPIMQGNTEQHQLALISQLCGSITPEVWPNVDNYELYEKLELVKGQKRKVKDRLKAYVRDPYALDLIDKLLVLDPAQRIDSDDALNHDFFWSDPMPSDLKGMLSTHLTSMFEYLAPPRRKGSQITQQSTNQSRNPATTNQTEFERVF
smiles,measurement,setting,value
CN(CCc1c[nH]c2ccccc12)C(=O)c1ccc(-c2ccccc2)cc1,IC50,CDK9/cyclin T1,> 1000 µM
same,inhibition,[1],inactive
same,inhibition,[2],inactive
same,IC50,[3],4 µM
same,IC50,NCI-H358 [4],2.2 µM
same,Activity,NCI-H358 [5],7%
same,Activity,NCI-H358 [6],72%
same,Activity,[7],2%
same,Activity,[8],31%
same,Activity,MiaPaCa [9],inactive
same,Activity,MiaPaCa [10],inactive
same,Activity (milli optical density/minute),Tubulin (Homo sapiens) [11],2.1
same,Activity,A549,Dose-dependent effect
same,Activity,NCI-H460,tde
same,solubility,[12],0.125 mg/mL
same,AUC(0-t),[13],0.172 µg·h/mL
same,Cmax,[14],0.371 µg/mL
same,bioavailability,[15],9.6%
same,half-life,[16],19.8 min
same,Activity,Mus musculus [17],Non-toxic
same,Activity,Mus musculus [18],Non-toxic
same,Activity,[19],Active
same,Activity,LS174T,Active
same,Activity (milli optical density/minute),Tubulin (Homo sapiens) [20],0.4
same,Activity,NCI-H1299 [21],Dose-dependent effect
same,Activity,NCI-H1299 [22],tde
same,Activity,NCI-H358 [23],tde
